Data on 10 compounds can be found in ChEMBL document CHEMBL4266032, “Methylated Polycyclic Polyprenylated Acylphloroglucinol Derivatives from Hypericum ascyron” (2018).

Each structure is given as a SMILES string.

For the first test, the system named is SK-N-SH. Put plainly: Neuroprotective activity against glutamate-induced toxicity in human SK-N-SH cells assessed as cell viability at 10 uM pretreated for 4 hrs followed by glutamate challenge measured after 4 hrs by MTT assay (reference value: 67.7 +/- 1.1%). The format is functional. As to conditions: read-out: Activity. A general note: Tetrazolium dyes change colour on reduction, which living cells bring about.
As to `CC(C)=CCC[C@]1(C)[C@@H](CC=C(C)C)C[C@]2(C)C(=O)C3=C(O[C@H](C(C)(C)O)[C@H]3O)[C@@]1(C(=O)c1ccccc1)C2=O`, the viability at 10 µM stood at 78.2%.

Turning to `CC(C)=CCC[C@]1(C)[C@@H](CC=C(C)C)C[C@]2(C)C(=O)C3=C(O[C@@H](C(C)(C)O)C3)[C@@]1(C(=O)c1ccccc1)C2=O`, the viability at 10 µM stood at 71.8%.

Turning to `Oc1ccc(/C=C/c2cc(O)cc(O)c2)cc1` [RESVERATROL], the viability at 10 µM came out at 82.5%.

For `CC(C)=CCC[C@]1(C)[C@@H](CC=C(C)C)C[C@]2(C)C(=O)C3=C(O[C@H](C(C)(C)O)[C@@H]3O)[C@@]1(C(=O)c1ccccc1)C2=O`, the viability at 10 µM came to 72.2%.

In the case of `CC(C)=CCC[C@]1(C)[C@@H](CC=C(C)C)C[C@@]2(C)C(=O)[C@]1(C(=O)c1ccccc1)C(=O)C1=C2O[C@@H](C(C)(C)O)C1`, the viability at 10 µM came out at 82.9%.

The next test relates to HepG2. Put plainly: Hepatoprotective activity in human HepG2 cells assessed as inhibition of paracetamol-induced reduction in cell viability at 10 uM pretreated for 1 hr followed by paracetamol addition after 24 hrs by MTT assay relative to control. The format is functional.
Details: not given
The essentials:
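HepG2 cells injured with paracetamol; test agents at 10 μM; viability read by MTT and given as % of normal, with protection expressed as % inhibition relative to the paracetamol-only control. Bicyclol at 10 μM served as positive control. Means ± SD, n = 3 (n = 6 for normal and control groups).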
For the compound `CC(C)=CCC[C@]1(C)[C@@H](CC=C(C)C)C[C@]2(C)C(=O)C3=C(O[C@H](C(C)(C)O)[C@H]3O)[C@@]1(C(=O)c1ccccc1)C2=O`, the inhibition (as a rule, the percentage by which the read-out fell short of the control) at 10 µM is 68.1%.

Take `COC(=O)c1cc(OC)c2c(c1-c1c(CO)cc(OC)c3c1OCO3)OCO2` [BICYCLOL]: the inhibition at 10 µM came out at 52.6%.

As to `CC(C)=CC[C@H]1C[C@]2(C)C(=O)C(C(=O)c3ccccc3)=C3O[C@H](C(C)(C)O)CC[C@@]1(C)[C@]3(CC=C(C)C)C2=O`, the inhibition at 10 µM turned out to be 42.9%.

As for `CC(C)=CCC1=C2O[C@H](C(C)(C)O)CC[C@]3(C)[C@@H](CC=C(C)C)C[C@](C)(C1=O)C(=O)[C@]23C(=O)c1ccccc1`, the inhibition at 10 µM was determined as 37.2%.

As for `CC(C)=CCC[C@]1(C)[C@@H](CC=C(C)C)C[C@]2(C)C(=O)C3=C(O[C@@H](C(C)(C)O)[C@H]3O)[C@@]1(C(=O)c1ccccc1)C2=O`, the inhibition at 10 µM was determined as 71.4%.

For the compound `CC(C)=CCC[C@]1(C)[C@@H](CC=C(C)C)C[C@@]2(C)C(=O)[C@]1(C(=O)c1ccccc1)C(=O)C1=C2O[C@H](C(C)(C)O)[C@@H]1O`, the inhibition at 10 µM came to 30.8%.
